Results as given in ChEMBL document CHEMBL1641499, “Towards echinomycin mimetics by grafting quinoxaline residues on glycophane scaffolds” (Bioorg Med Chem, 2011).
Active and inactive are the calls of the source. No cut-off for these calls is given here.

How the values were obtained:
Conditions in all cases: Bos taurus
Calf thymus DNA [1] = test: Binding affinity to calf thymus DNA at 20 uM after 20 mins by UV spectrophotometer analysis; format: nucleic-acid assay
Method in brief: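 Compound stock diluted in cuvette to 20 µM final with degassed 100 mM NaCl, 10 mM NaH2PO4, pH 7.0. Calf thymus DNA was added from stock. After each addition the sample was heated to 65 °C and cooled slowly (5 °C/min), and the UV-vis spectrum was recorded 20 min later at 25 °C. DNA concentration was set from ε260 = 6600 M−1 cm−1.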

Calf thymus DNA [2] = test: Binding affinity to calf thymus DNA assessed as change on melting temperature (reference value: 76 degC)
Calf thymus DNA [3] = test: Binding affinity to calf thymus DNA assessed as fluorescence enhancement at 20 uM by steady state fluorescence emission spectroscopic analysis relative to control

Compound	Activity (Calf thymus DNA [1])	Tm (Calf thymus DNA [2]) [°C]	fold change (FC) (Calf thymus DNA [3])
C=CCO[C@H]1O[C@H](C(=O)N(Cc2ccc(CN(Cc3cnc4ccccc4n3)C(=O)[C@H]3O[C@H](OCC=C)[C@H](O)[C@@H](O)[C@@H]3O)cc2)Cc2cnc3ccccc3n2)[C@@H](O)[C@H](O)[C@H]1O	Active	79	2.8
O=C1[C@H]2O[C@H](OCCC/C=C/CCCO[C@H]3O[C@H](C(=O)N(Cc4cnc5ccccc5n4)Cc4ccc(cc4)CN1Cc1cnc4ccccc4n1)[C@@H](O)[C@H](O)[C@H]3O)[C@H](O)[C@@H](O)[C@@H]2O	Active	79	–
C=CCCCO[C@H]1O[C@H](C(=O)N(Cc2ccc(CN(Cc3cnc4ccccc4n3)C(=O)[C@H]3O[C@H](OCCCC=C)[C@H](O)[C@@H](O)[C@@H]3O)cc2)Cc2cnc3ccccc3n2)[C@@H](O)[C@H](O)[C@H]1O	Active	81	2.8

Further lines, results first:

Activity (Calf thymus DNA [1])	Tm (Calf thymus DNA [2]) [°C]	fold change (FC) (Calf thymus DNA [3])	Compound
Active	78	5.5	O=C1[C@H]2O[C@H](OC/C=C/CO[C@H]3O[C@H](C(=O)N(Cc4cnc5ccccc5n4)Cc4ccc(cc4)CN1Cc1cnc4ccccc4n1)[C@@H](O)[C@H](O)[C@H]3O)[C@H](O)[C@@H](O)[C@@H]2O
Active	79	–	CS[C@H]1SC[C@H]2C(=O)N(C)[C@@H](C(C)C)C(=O)OC[C@@H](NC(=O)c3cnc4ccccc4n3)C(=O)N[C@@H](C)C(=O)N(C)[C@@H]1C(=O)N(C)[C@@H](C(C)C)C(=O)OC[C@@H](NC(=O)c1cnc3ccccc3n1)C(=O)N[C@@H](C)C(=O)N2C
